In general, Ki refers to the equilibrium dissociation constant of an inhibitor or competing ligand from its target. As usually defined, the IC50 is the midpoint of a concentration-inhibition curve. Higher therefore signals a need for much substance. By inhibition is commonly meant the percentage by which the read-out fell short of the control. The low end stands for little suppression, the high end for strong suppression.

The structures appear in SMILES notation.

Results on 2 compounds are retold here after ChEMBL document CHEMBL1949548, “A β-tryptase inhibitor with a tropanylamide scaffold to improve in vitro stability and to lower hERG channel binding affinity” (Bioorg Med Chem Lett, 2012).

Data set [1] can be described thus: Inhibition of human tryptase-beta using S-2366 as substrate by chromogenic assay.
The next data set deals with Cytochrome P450 3A4 (Homo sapiens, UniProt P08684). Briefly: Inhibition of human CYP3A4 using midazolam as substrate by LC-MS/MS analysis. Type of data set: ADME. In outline:
(§1)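 Direct-acting CYP inhibition was run in human liver microsomes. Activity was read by LC–MS/MS of marker-substrate turnover: midazolam for CYP3A4 and dexotromethorphan for CYP2D6. IC50 values were derived.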

A further data set addresses Cytochrome P450 2D6 (Homo sapiens, UniProt P10635). Briefly: Inhibition of human CYP2D6 using dexotromethorphan as substrate by LC-MS/MS analysis. Type of data set: ADME. In outline: as §1
Data set [2] in a line: Metabolic stability in human liver microsomes after 20 mins. Type of data set: ADME, Microsome. An outline of the steps: (§2)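 Liver microsomal fractions prepared by centrifugation. Compound incubated with the fractions for 20 min before the reaction was stopped. Stability expressed as percent of compound metabolized.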
On the technique in general: Liver microsomes are a subcellular fraction often used to study metabolism.

The nature of data set [3]: Chemical stability in presence of human semicarbazide-sensitive amine oxidase assessed as compound remaining. Type of data set: physicochemical. An outline of the steps:
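Human semicarbazide-sensitive amine oxidase (hSSAO) stability read as percent of compound remaining after 24 h.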

Data set [4] can be described thus: Metabolic stability in rat liver microsomes after 20 mins. Type of data set: ADME, Microsome. An outline of the steps: as §2
The target in data set [5] is Voltage-gated inwardly rectifying potassium channel KCNH2 (Homo sapiens, UniProt Q12809). Description: Inhibition of human ERG by whole-cell patch clamp electrophysiology assay. In outline:
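hERG potassium channel expressed in Chinese hamster ovary cells; channel currents recorded by whole-cell patch clamp electrophysiology.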
A general note: The patch-clamp technique gives a direct electrical read-out from membranes.

The target in data set [6] is T1, hERG (KCNH2) (Homo sapiens, UniProt Q12809). Description: Inhibition of human ERG at 10 uM by whole-cell patch clamp electrophysiology assay. In outline:
(§3)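 hERG potassium channel expressed in Chinese hamster ovary cells. Channel currents recorded by whole-cell patch clamp electrophysiology, with percent inhibition of current reported.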

In data set [7] the target is T1, hERG (KCNH2). Briefly: Inhibition of human ERG at 1 uM by whole-cell patch clamp electrophysiology assay. An outline of the steps:
as §3

Cytochrome P450 2D6, sequence (P10635 whole entry): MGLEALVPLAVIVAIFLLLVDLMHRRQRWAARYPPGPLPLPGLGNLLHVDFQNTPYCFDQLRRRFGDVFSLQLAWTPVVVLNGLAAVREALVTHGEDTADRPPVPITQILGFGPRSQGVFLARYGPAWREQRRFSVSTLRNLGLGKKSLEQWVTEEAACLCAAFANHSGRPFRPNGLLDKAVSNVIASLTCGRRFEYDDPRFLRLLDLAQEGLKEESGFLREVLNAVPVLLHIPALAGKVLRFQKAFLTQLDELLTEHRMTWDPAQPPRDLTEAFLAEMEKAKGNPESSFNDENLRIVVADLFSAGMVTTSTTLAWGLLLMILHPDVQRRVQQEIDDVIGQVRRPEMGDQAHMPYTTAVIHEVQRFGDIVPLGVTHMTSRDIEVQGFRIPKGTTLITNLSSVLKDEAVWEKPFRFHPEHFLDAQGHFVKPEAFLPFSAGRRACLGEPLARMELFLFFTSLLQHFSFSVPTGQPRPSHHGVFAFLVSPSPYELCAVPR
T1 sequence (Q12809 whole entry): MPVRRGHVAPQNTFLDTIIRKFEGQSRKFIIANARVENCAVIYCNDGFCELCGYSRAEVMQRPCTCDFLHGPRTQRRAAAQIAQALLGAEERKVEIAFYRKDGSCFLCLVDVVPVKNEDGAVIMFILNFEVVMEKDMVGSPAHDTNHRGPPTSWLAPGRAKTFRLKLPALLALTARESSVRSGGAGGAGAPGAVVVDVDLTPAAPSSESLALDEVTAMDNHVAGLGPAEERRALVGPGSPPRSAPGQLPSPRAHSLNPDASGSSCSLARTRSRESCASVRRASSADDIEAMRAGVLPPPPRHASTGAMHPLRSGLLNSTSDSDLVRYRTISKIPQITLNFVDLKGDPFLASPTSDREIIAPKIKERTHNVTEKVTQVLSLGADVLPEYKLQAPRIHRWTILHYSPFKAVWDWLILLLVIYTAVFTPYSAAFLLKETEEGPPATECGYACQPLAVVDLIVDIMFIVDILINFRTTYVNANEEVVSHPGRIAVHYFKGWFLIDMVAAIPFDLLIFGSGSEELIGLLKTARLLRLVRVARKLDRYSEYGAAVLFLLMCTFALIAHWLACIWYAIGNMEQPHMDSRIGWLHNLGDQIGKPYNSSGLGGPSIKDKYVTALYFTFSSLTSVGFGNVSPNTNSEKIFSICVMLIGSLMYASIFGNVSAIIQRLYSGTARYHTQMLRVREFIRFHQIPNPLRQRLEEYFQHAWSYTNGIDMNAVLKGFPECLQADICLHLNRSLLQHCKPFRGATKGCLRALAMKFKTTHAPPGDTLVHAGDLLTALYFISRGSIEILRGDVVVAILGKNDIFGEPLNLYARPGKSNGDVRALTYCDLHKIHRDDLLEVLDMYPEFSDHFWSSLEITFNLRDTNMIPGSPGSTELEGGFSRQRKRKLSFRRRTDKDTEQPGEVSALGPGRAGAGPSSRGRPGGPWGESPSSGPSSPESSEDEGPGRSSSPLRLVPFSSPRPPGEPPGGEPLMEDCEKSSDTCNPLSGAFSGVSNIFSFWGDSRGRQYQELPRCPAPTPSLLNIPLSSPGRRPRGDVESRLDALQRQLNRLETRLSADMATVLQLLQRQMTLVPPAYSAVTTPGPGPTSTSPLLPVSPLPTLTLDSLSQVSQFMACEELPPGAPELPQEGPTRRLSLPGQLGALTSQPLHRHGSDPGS
Cytochrome P450 3A4, sequence (P08684 whole entry): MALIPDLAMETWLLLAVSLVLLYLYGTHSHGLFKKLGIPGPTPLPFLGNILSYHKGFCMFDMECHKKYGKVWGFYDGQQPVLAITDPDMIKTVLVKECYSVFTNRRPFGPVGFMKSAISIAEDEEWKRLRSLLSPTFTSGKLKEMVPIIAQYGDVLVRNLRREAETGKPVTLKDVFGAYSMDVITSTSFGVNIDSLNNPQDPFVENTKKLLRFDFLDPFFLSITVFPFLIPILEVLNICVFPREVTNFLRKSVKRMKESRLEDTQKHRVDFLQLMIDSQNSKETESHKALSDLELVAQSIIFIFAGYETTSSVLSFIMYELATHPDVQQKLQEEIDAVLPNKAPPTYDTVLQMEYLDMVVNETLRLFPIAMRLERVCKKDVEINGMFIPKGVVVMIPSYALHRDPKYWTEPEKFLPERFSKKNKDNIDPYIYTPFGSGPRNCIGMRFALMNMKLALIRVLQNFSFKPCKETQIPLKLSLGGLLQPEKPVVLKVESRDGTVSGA
Voltage-gated inwardly rectifying potassium channel KCNH2, sequence (Q12809 whole entry): as the sequence (Q12809 whole entry) above

In turn, `CCCOc1sc(C(=O)N2CCC(c3cccc(CN)c3)CC2)c(C)c1Br` showed an inhibition constant Ki in data set [1] of 22 nM. The IC50 was found to be 4.7 µM against Cytochrome P450 3A4, 2.5 µM at Cytochrome P450 2D6 and 1000 nM in [5]. Also, the metabolized at 20 min in [2] was determined as 26%; in data set [4], 6%. The Stability in [3] was 70%.

At hERG (KCNH2) [6], `CCCOc1sc(C(=O)N2[C@H]3CC[C@H]2CC(c2cc(CN)ccc2F)C3)c(C)c1Br` (some centres undefined) yielded an inhibition at 10 µM of 36%. The IC50 against Cytochrome P450 3A4 was 5.3 µM; on Cytochrome P450 2D6 it was 6.9 µM. Also, the metabolized at 20 min was 7% in data set [2] and 0% in [4]. For the same compound, in data set [3], the Stability is listed as 86%. Moreover, 1 µM produced 14% inhibition against hERG (KCNH2) [7].
